Molecules are shown by their SMILES.

Our source for the Cp, concentration and GI50 values is ChEMBL document CHEMBL1138358, “Synthesis and in vivo antitumor evaluation of 2-methoxyestradiol 3-phosphate, 17-phosphate, and 3,17-diphosphate” (J Med Chem, 2007).

The subject of the first data set is Plasma. Description: Drug level in Sprague-Dawley rat plasma at 1 mg/kg, iv assessed as 2-methoxyestradiol level after 5 mins. Format: ADME, organism-based. The arrangement: dose 1 mg/kg, route intravenous. The conditions noted are these: in vivo. The method in brief:
(§1)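 Jugular-cannulated Sprague–Dawley rats were fasted overnight and given a single tail-vein dose in 45% (w/v) hydroxypropyl-β-cyclodextrin in water (0.5 mg/mL, 2 mL/kg). K-EDTA blood was drawn via the cannula and the plasma was frozen below −20 °C. Plasma was acidified with formic acid and analysed by negative-ion ESI LC-MS/MS (MRM). Standard curves were spiked into rat plasma.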
As for `COc1cc2c(cc1O)CC[C@@H]1[C@@H]2CC[C@]2(C)[C@@H](OP(=O)(O)O)CC[C@@H]12`, the Cp was 34.1 ng/mL.

Tested on in another data set: not listed separately
Description: Drug level in Sprague-Dawley rat plasma at 1 mg/kg, iv after 5 mins. The data set is classed as ADME, organism-based. Set-up: dose 1 mg/kg, route intravenous.
Conditions: not given
The procedure, abridged: as §1
In turn, `COc1cc2c(cc1O)CC[C@@H]1[C@@H]2CC[C@]2(C)[C@@H](OP(=O)(O)O)CC[C@@H]12` registered a concentration at 5 min of 1320 ng/mL.

For a further data set, the system named is Plasma. Description: Drug level in Sprague-Dawley rat plasma at 1 mg/kg, iv assessed as 2-methoxyestrone level after 5 mins. Format: ADME, organism-based. Set-up: dose 1 mg/kg, route intravenous. The conditions noted are these: in vivo. The method in brief: as §1
On to `COc1cc2c(cc1O)CC[C@@H]1[C@@H]2CC[C@]2(C)[C@@H](OP(=O)(O)O)CC[C@@H]12`, for which the Cp is 5 ng/mL.

Tested on in another data set: not listed separately
The data set is described as follows: Drug level in Sprague-Dawley rat plasma at 1 mg/kg, iv after 15 mins. Format: ADME, organism-based. The arrangement: dose 1 mg/kg, route intravenous.
Conditions: not given
The method in brief:
as §1
Molecule `COc1cc2c(cc1O)CC[C@@H]1[C@@H]2CC[C@]2(C)[C@@H](OP(=O)(O)O)CC[C@@H]12` showed a concentration at 0.25 h of 351 ng/mL.

Another data set has as its system SF-539. The data set is described as follows: Cytotoxicity against human SF539 cells.
Conditions: not given
Format: functional.
`COc1cc2c(cc1O)CC[C@@H]1[C@@H]2CC[C@]2(C)[C@@H](OP(=O)(O)O)CC[C@@H]12`: the GI50 (usually the concentration giving 50% growth inhibition) amounted to 75.9 µM.

The next data set concerns Plasma. Description: Drug level in Sprague-Dawley rat plasma at 1 mg/kg, iv assessed as 2-methoxyestrone level after 120 mins. The conditions noted are these: in vivo, 2 h. The data set is classed as ADME, organism-based. Set-up: dose 1 mg/kg, route intravenous. The procedure, abridged: as §1
As for `COc1cc2c(cc1O)CC[C@@H]1[C@@H]2CC[C@]2(C)[C@@H](OP(=O)(O)O)CC[C@@H]12`, the Cp was found to be 5 ng/mL.

The test system of a further data set is Plasma. Description: Drug level in Sprague-Dawley rat plasma at 1 mg/kg, iv assessed as 2-methoxyestradiol level after 30 mins. Format: ADME, organism-based. Set-up: dose 1 mg/kg, route intravenous. The conditions noted are these: in vivo, 0.5 h. The procedure, abridged:
as §1
Turning to `COc1cc2c(cc1O)CC[C@@H]1[C@@H]2CC[C@]2(C)[C@@H](OP(=O)(O)O)CC[C@@H]12`, the Cp was found to be 9.2 ng/mL.

Another data set concerns Plasma. Description: Drug level in Sprague-Dawley rat plasma at 1 mg/kg, iv assessed as 2-methoxyestradiol level after 120 mins. Set-up: dose 1 mg/kg, route intravenous. Format: ADME, organism-based. The conditions noted are these: in vivo, 2 h. The procedure, abridged:
as §1
In the case of `COc1cc2c(cc1O)CC[C@@H]1[C@@H]2CC[C@]2(C)[C@@H](OP(=O)(O)O)CC[C@@H]12`, the Cp was determined as 5 ng/mL.

The next data set has as its system HCT-116. The data set is described as follows: Cytotoxicity against human HCT116 cells. The data set is classed as functional.
Conditions: not given
The molecule `COc1cc2c(cc1O)CC[C@@H]1[C@@H]2CC[C@]2(C)[C@@H](OP(=O)(O)O)CC[C@@H]12` came in with a GI50 of 87.1 µM.

A further data set concerns SN12C. The data set is described as follows: Cytotoxicity against human SN12C cells. The data set is classed as functional.
Conditions: not given
In turn, `COc1cc2c(cc1O)CC[C@@H]1[C@@H]2CC[C@]2(C)[C@@H](OP(=O)(O)O)CC[C@@H]12` had a GI50 of more than 100 µM.

The subject of a further data set is Plasma. Description: Drug level in Sprague-Dawley rat plasma at 1 mg/kg, iv assessed as 2-methoxyestrone level after 15 mins. The data set is classed as ADME, organism-based. The arrangement: dose 1 mg/kg, route intravenous. The conditions noted are these: in vivo, 0.25 h. The method in brief:
as §1
For `COc1cc2c(cc1O)CC[C@@H]1[C@@H]2CC[C@]2(C)[C@@H](OP(=O)(O)O)CC[C@@H]12`, the Cp amounted to 5 ng/mL.

Tested on in a further data set: not listed separately
The data set is described as follows: Drug level in Sprague-Dawley rat plasma at 1 mg/kg, iv after 30 mins. The arrangement: dose 1 mg/kg, route intravenous. Format: ADME, organism-based.
Conditions: not given
The method in brief:
as §1
For the molecule `COc1cc2c(cc1O)CC[C@@H]1[C@@H]2CC[C@]2(C)[C@@H](OP(=O)(O)O)CC[C@@H]12`, the concentration at 0.5 h is 138 ng/mL.

In another data set the test system is UACC-62. Description: Cytotoxicity against human UACC62 cells. The data set is classed as functional.
Conditions: not given
The molecule `COc1cc2c(cc1O)CC[C@@H]1[C@@H]2CC[C@]2(C)[C@@H](OP(=O)(O)O)CC[C@@H]12` yielded a 50% growth inhibitory concentration (GI50) of 38 µM.

A further data set has as its system Plasma. Description: Drug level in Sprague-Dawley rat plasma at 1 mg/kg, iv assessed as 2-methoxyestrone level after 60 mins. The conditions noted are these: in vivo, 1 h. Format: ADME, organism-based. The arrangement: dose 1 mg/kg, route intravenous. The procedure, abridged: as §1
Consider `COc1cc2c(cc1O)CC[C@@H]1[C@@H]2CC[C@]2(C)[C@@H](OP(=O)(O)O)CC[C@@H]12`, for which the Cp worked out at 5 ng/mL.

A further data set relates to Plasma. The data set is described as follows: Drug level in Sprague-Dawley rat plasma at 1 mg/kg, iv assessed as 2-methoxyestrone level after 30 mins. Format: ADME, organism-based. The arrangement: dose 1 mg/kg, route intravenous. The conditions noted are these: in vivo, 0.5 h. The method in brief: as §1
Regarding `COc1cc2c(cc1O)CC[C@@H]1[C@@H]2CC[C@]2(C)[C@@H](OP(=O)(O)O)CC[C@@H]12`, the Cp came to 5 ng/mL.

Tested on in the next data set: not listed separately
Description: Drug level in Sprague-Dawley rat plasma at 1 mg/kg, iv after 120 mins. Format: ADME, organism-based. The arrangement: dose 1 mg/kg, route intravenous.
Conditions: not given
The procedure, abridged: as §1
In turn, `COc1cc2c(cc1O)CC[C@@H]1[C@@H]2CC[C@]2(C)[C@@H](OP(=O)(O)O)CC[C@@H]12` showed a concentration at 2 h of 6.9 ng/mL.

The test system of another data set is MDA-MB-435. The data set is described as follows: Cytotoxicity against human MDA-MB-435 cells. The data set is classed as functional.
Conditions: not given
Turning to `COc1cc2c(cc1O)CC[C@@H]1[C@@H]2CC[C@]2(C)[C@@H](OP(=O)(O)O)CC[C@@H]12`, the GI50 amounted to 20 µM.

Tested on in a further data set: not listed separately
The data set is described as follows: Drug level in Sprague-Dawley rat plasma at 1 mg/kg, iv after 60 mins.
Conditions: not given
The data set is classed as ADME, organism-based. Set-up: dose 1 mg/kg, route intravenous. The method in brief:
as §1
`COc1cc2c(cc1O)CC[C@@H]1[C@@H]2CC[C@]2(C)[C@@H](OP(=O)(O)O)CC[C@@H]12` displayed a concentration at 1 h of 21.2 ng/mL.

The test system of the next data set is Plasma. The data set is described as follows: Drug level in Sprague-Dawley rat plasma at 1 mg/kg, iv assessed as 2-methoxyestradiol level after 60 mins. Format: ADME, organism-based. The arrangement: dose 1 mg/kg, route intravenous. The conditions noted are these: in vivo, 1 h. The procedure, abridged:
as §1
As to `COc1cc2c(cc1O)CC[C@@H]1[C@@H]2CC[C@]2(C)[C@@H](OP(=O)(O)O)CC[C@@H]12`, the Cp was 5 ng/mL.

A further data set concerns Plasma. Description: Drug level in Sprague-Dawley rat plasma at 1 mg/kg, iv assessed as 2-methoxyestradiol level after 15 mins. Set-up: dose 1 mg/kg, route intravenous. The data set is classed as ADME, organism-based. The conditions noted are these: in vivo, 0.25 h. The method in brief:
as §1
Regarding `COc1cc2c(cc1O)CC[C@@H]1[C@@H]2CC[C@]2(C)[C@@H](OP(=O)(O)O)CC[C@@H]12`, the Cp amounted to 15 ng/mL.
